Reference: PMC10237622 (Structure (London, England : 1993), 2023)

What was measured:
[1] = test system: CSP peptides Pep-II through Pep-IV; test: BLI free energies of binding, peptides Pep-II through Pep-IV versus Pep-I; design: species or system Plasmodium falciparum; settings: Pep-II though Pep-IV after subtraction of Pep-I
Outline: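 Free energy of binding was calculated from each experimental KD. The Pep-I value was subtracted from Pep-II through Pep-IV to isolate added binding energy from multivalent and homotypic interactions.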

[2] = target: CSP peptide Pep-IV (3 NPNV; 1 NPNA); test: Biolayer interferometry; type: binding, Plasmodium falciparum
[3] = test system: CSP peptide Pep-III (2 NPNV; 0 NPNA); test: Biolayer interferometry; type: binding, Plasmodium falciparum
[4] = test system: peptides Pep-I through Pep-IV; test: Reverse-format BLI, immobilized L9 IgG dipped into peptide; type: binding, Plasmodium falciparum; settings: IgG (5 ug/mL) immobilized on AHC biosensors to 0.1 nm, dipped into varying peptide concentrations, 30°C
[5] = test system: CSP peptide Pep-II (1 NPNV; 1 NPNA); test: Biolayer interferometry; type: binding, Plasmodium falciparum
Outline: (§1)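 Streptavidin biosensors were loaded with biotinylated CSP peptide at 0.1 ug/mL in PBS + 1% BSA. Loading times were shortened per peptide (45, 30, 15, 3 s) to keep density below 0.01 nm. After a 60 s baseline, Fab (2000–2.7 nM), IgG (1000–1.3 nM) or IgM (100–0.1 nM) associated for 240–300 s, then dissociated 1200 s, at 30°C with agitation. Curves were drift-corrected against a loaded sensor in PBS and fitted globally to a 1:1 Langmuir model.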

[6] = test system: CSP peptide Pep-I (1 NPNV; 0 NPNA); test: Biolayer interferometry; type: binding, Plasmodium falciparum; settings: IgG versus Fab
Outline: as §1

Substance: IgM: L9 IgM, produced in house
- increase in affinity, Fab/IgG/IgM context compared (in words) [1]: lowest in the IgM context

Substance: L9 IgG: L9 IgG, produced in house
- decrease in KD (in words) ([2]; L9 IgG, Pep-IV versus Pep-I): over two orders of magnitude
- affinity (in words) ([2]; Pep-IV (3 NPNV; 1 NPNA)): substantially higher affinity
- increase in affinity (free energy of binding ΔG minus ΔG of Pep-I) ([3]; L9 IgG, homotypic and preferred NPNV with two L9s (Pep-III), calculated from KD): -2.2 kcal/mol
- affinity, fold higher than to Pep-II ([3]; Pep-III versus Pep-II): ~ 6 fold
- increase in affinity, Fab/IgG/IgM context compared (in words) [1]: greatest in the IgG context
- affinity, reverse format (in words) [4]: comparable affinities to peptides Pep-I through Pep-IV
- increase in affinity (free energy of binding ΔG minus ΔG of Pep-I) ([5]; L9 IgG, homotypic and less preferred NPNA with two L9s (Pep-II), calculated from KD): -1.1 kcal/mol
- affinity, fold higher than to Pep-I ([5]; Pep-II versus Pep-I): ~ 6 fold
- on-rate, fold higher than Fab [6]: 25 fold
